Experiments:
[1] = system: Human immunodeficiency virus 1; assay: Antiviral activity against HIV1 infected in human MT4 cells assessed as reduction in virus-induced cytopathic effect after 5 days by MTT assay; format: functional, organism-based; details: Human immunodeficiency virus 1, MT4, 120 h
Outline: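 HIV stock at 100–300 CCID50 added to MT-4 cells (6 × 10^5 cells/ml after centrifugation of exponentially growing cells), compounds as serial 5-fold dilutions in triplicate wells. After 5 days, viability read by MTT reduction at 540 and 690 nm, median of three wells. EC50 taken as concentration reducing virus-induced cytopathic effect by 50%.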

[2] = target: Human immunodeficiency virus type 1 reverse transcriptase (Human immunodeficiency virus 1, UniProt Q72547); assay: Inhibition of wild type recombinant HIV1 reverse transcriptase p66/p51 using poly(rA)/oligo(dT)16 as template/primer measured after 40 mins by picogreen dye-based spectrofluorometric method
[3] = Cytotoxicity against human MT4 cells assessed as reduction in cell viability after 5 days by MTT assay; format: cell-based
Outline: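 Mock-infected MT-4 cells (6 × 10^5 cells/ml) run alongside infected wells, receiving serial 5-fold compound dilutions in triplicate. After 5 days, MTT formazan read at 540 and 690 nm, median of three wells. CC50 is the concentration lowering OD540 of mock-infected control by 50%.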

[4] = Selectivity index, ratio of CC50 for human MT4 cells to EC50 for antiviral activity againstHIV1 infected in human MT4 cells; format: toxicity, cell-based; details: read-out: Ratio CC50/EC50
Outline: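 Ratio CC50/EC50, both from the same 5-day MTT run in MT-4 cells, mock-infected versus HIV-infected (100–300 CCID50) wells.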

Row | IC50 [2] [µM] | SMILES | EC50 [1] [µM] | CC50 at 120 h [3] [µM] | selectivity ratio [4]
1 | > 100 | O=C1CSC(c2ccccc2Cl)N1c1nnc(S)s1 (stereo unspecified) | > 200 | 200 | < 1
2 | > 100 | O=C1CSC(c2cccc(Cl)c2)N1c1nnc(S)s1 (stereo unspecified) | > 238 | 238 | < 1
3 | > 100 | O=C1CSC(c2ccccc2)N1c1nnc(S)s1 (stereo unspecified) | 32 | > 423 | 13
4 | 21.8 | NS(=O)(=O)c1ccc(NC(=O)CSc2nnc(N3C(=O)CSC3c3ccccc3Cl)s2)cc1 (stereo unspecified) | > 18.8 | ≥ 18.8 | 

The next lines start with the compound.

Row | SMILES | IC50 [2] [µM] | EC50 [1] [µM] | CC50 at 120 h [3] [µM] | selectivity ratio [4]
5 | CS(=O)(=O)c1ccc(NC(=O)CSc2nnc(N3C(=O)CSC3c3cccc(Cl)c3)s2)cc1 (stereo unspecified) | 15.8 | > 113 | 113 | < 1
6 | NS(=O)(=O)c1ccc(NC(=O)CSc2nnc(N3C(=O)CSC3c3ccc(Cl)cc3)s2)cc1 (stereo unspecified) | 72 | ≥ 225 | ≥ 222 | 
7 | CS(=O)(=O)c1ccc(NC(=O)CSc2nnc(N3C(=O)CSC3c3ccccc3Cl)s2)cc1 (stereo unspecified) | 11.8 | ≥ 173 | ≥ 173 | 
8 | O=C1CSC(c2ccc(Cl)cc2)N1c1n[nH]c(=S)s1 (stereo unspecified) | > 363 | > 195 | 195 | < 1
9 | Cc1ccnc2c1NC(=O)c1cccnc1N2C1CC1 [NEVIRAPINE] |  |  | > 15 | 
10 | CS(=O)(=O)c1ccc(NC(=O)CSc2nnc(N3C(=O)CSC3c3ccccc3)s2)cc1 (stereo unspecified) | 40.6 | > 130 | 130 | < 1
11 | CS(=O)(=O)c1ccc(NC(=O)CSc2nnc(N3C(=O)CSC3c3ccc(Cl)cc3)s2)cc1 (stereo unspecified) | 39.4 | > 116 | 116 | < 1
12 | NS(=O)(=O)c1ccc(NC(=O)CSc2nnc(N3C(=O)CSC3c3cccc(Cl)c3)s2)cc1 (stereo unspecified) | 19.2 | > 118 | 118 | < 1
13 | NS(=O)(=O)c1ccc(NC(=O)CSc2nnc(N3C(=O)CSC3c3ccccc3)s2)cc1 (stereo unspecified) | 30.6 | > 99.2 | 99.2 | < 1

From ChEMBL document CHEMBL4616638, “Inhibition of HIV-1 RT activity by a new series of 3-(1,3,4-thiadiazol-2-yl)thiazolidin-4-one derivatives” (Bioorg Med Chem, 2020)
